As usually defined, the IC50 is the concentration that gives 50% inhibition. The solubility is how much of the substance goes into solution per volume. A high value points to a readily soluble substance.

Molecules are shown by their SMILES.

The target in data set [1] is Non-receptor tyrosine-protein kinase TYK2 (Homo sapiens, UniProt P29597). Briefly: Inhibition of recombinant TYK2.
For data set [2], the target named is Tyrosine-protein kinase JAK1 (Homo sapiens, UniProt P23458). Description: Inhibition of recombinant JAK1 using Poly (Glu,Ala,Tyr) as substrate after 2 hrs by luminescence assay. The method, boiled down: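 Luciferase-coupled ATP-depletion luminescence assay in 50 mM Hepes pH 7.5 with MgCl₂, MnCl₂, BGP, DTT and orthovanadate, 2 h at room temperature. Conditions per target: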

Data set [3] has as its target Tyrosine-protein kinase JAK2 (Homo sapiens, UniProt O60674). Briefly: Inhibition of recombinant JAK2 using Poly (Glu,Ala,Tyr) as substrate after 2 hrs by luminescence assay.
The target of data set [4] is Cyclin-dependent kinase 2/cyclin A (Homo sapiens, UniProt P24941). Description: Inhibition of recombinant CDK2/Cyclin A using RbinG as substrate after 2 hrs by luminescence assay. Format: protein-complex assay.
Data set [5] is described as follows: physchem. Particulars: phosphate buffer saline, pH 7.
Data set [6] concerns the target T1, Receptor-type tyrosine-protein kinase FLT3 (Homo sapiens, UniProt P36888).
T1 sequence (P36888 whole entry): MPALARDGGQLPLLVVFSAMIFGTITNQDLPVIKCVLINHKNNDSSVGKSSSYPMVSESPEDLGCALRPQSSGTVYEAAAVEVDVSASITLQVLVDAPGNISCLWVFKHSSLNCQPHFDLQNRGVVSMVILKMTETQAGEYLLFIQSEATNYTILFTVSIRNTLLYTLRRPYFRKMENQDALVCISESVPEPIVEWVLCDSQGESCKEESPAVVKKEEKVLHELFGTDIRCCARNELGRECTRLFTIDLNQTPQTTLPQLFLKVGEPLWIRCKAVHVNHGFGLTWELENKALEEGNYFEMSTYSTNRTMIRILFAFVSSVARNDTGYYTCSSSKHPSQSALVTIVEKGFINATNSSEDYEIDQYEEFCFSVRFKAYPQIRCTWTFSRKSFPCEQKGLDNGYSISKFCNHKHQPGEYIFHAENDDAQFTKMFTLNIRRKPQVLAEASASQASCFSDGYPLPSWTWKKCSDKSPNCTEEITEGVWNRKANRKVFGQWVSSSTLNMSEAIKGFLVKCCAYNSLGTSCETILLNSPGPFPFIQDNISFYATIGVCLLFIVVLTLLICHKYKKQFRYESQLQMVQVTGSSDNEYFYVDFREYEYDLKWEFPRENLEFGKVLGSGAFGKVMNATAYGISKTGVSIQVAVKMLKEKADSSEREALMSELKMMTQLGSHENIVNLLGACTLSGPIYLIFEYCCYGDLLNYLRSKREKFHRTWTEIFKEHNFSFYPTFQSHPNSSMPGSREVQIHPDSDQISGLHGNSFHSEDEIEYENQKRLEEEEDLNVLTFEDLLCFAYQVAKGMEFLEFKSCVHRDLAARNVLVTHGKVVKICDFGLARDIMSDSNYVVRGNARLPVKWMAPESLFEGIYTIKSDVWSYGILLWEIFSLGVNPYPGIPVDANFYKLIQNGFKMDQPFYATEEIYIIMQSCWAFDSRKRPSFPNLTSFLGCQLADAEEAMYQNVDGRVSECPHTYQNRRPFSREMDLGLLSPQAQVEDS
Briefly: Inhibition of recombinant FLT3 using Poly (Glu,Tyr) as substrate after 2 hrs by luminescence assay.

Data set [7] deals with T2, Tyrosine-protein kinase JAK3 (Homo sapiens, UniProt P52333).
T2 sequence (P52333 whole entry): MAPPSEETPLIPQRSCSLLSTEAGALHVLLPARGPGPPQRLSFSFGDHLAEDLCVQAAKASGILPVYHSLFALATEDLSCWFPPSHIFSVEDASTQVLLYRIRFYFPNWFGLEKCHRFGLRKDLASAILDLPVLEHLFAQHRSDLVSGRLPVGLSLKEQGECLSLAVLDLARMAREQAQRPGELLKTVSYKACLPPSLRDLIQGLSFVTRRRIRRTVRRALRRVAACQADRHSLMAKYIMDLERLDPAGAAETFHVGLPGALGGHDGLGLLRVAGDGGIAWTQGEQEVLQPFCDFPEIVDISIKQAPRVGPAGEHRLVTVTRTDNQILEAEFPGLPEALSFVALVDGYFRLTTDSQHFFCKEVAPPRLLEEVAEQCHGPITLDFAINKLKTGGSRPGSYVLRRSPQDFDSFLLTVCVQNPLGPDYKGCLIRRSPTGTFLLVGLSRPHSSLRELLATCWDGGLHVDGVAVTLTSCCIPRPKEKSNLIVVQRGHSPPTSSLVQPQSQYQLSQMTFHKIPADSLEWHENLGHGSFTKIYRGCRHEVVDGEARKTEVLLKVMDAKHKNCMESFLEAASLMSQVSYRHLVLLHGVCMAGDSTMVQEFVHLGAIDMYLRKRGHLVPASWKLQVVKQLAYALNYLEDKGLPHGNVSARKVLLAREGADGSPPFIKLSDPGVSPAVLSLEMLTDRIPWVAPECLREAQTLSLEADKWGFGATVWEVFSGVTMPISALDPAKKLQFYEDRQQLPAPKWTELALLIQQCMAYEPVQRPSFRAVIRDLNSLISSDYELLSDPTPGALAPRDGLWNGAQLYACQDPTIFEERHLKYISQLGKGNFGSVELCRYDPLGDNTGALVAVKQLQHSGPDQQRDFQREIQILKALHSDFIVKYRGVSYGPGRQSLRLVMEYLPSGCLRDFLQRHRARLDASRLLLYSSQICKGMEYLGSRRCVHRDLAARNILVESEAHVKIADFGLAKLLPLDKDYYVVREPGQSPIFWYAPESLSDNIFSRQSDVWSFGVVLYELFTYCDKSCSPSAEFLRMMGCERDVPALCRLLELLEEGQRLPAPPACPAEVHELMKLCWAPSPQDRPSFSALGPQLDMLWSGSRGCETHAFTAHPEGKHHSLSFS
Briefly: Inhibition of recombinant JAK3 using Poly (Glu,Ala,Tyr) as substrate after 2 hrs by luminescence assay.

Sequence of Tyrosine-protein kinase JAK1 (P23458 whole entry): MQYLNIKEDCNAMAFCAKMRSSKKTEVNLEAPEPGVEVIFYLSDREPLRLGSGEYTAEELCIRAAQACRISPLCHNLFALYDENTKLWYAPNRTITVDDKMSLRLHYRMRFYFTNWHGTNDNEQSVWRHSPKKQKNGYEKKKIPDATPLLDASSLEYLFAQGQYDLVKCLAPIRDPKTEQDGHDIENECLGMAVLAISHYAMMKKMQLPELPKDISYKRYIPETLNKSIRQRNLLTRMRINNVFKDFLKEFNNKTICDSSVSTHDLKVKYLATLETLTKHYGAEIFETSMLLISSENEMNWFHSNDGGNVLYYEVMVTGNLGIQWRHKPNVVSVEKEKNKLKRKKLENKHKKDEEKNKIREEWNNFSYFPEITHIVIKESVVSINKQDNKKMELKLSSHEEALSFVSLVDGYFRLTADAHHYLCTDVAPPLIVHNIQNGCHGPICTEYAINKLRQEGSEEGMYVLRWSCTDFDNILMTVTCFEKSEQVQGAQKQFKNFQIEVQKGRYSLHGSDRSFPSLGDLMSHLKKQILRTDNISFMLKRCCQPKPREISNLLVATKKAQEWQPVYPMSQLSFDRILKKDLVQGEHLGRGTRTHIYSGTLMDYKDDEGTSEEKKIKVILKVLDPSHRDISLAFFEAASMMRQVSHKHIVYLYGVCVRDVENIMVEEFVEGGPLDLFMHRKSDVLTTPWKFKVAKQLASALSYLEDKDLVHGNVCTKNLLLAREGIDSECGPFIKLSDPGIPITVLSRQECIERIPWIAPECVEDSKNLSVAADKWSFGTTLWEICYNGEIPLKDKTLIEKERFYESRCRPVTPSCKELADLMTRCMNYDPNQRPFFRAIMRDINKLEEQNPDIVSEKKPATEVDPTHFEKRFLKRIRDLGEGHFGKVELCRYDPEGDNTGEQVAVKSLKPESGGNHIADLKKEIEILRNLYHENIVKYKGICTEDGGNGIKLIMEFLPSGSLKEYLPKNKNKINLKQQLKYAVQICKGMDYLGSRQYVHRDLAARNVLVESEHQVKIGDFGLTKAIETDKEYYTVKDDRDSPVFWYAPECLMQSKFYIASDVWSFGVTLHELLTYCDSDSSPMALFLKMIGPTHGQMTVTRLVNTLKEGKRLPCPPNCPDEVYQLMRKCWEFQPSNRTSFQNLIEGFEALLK
Sequence of Non-receptor tyrosine-protein kinase TYK2 (P29597 whole entry): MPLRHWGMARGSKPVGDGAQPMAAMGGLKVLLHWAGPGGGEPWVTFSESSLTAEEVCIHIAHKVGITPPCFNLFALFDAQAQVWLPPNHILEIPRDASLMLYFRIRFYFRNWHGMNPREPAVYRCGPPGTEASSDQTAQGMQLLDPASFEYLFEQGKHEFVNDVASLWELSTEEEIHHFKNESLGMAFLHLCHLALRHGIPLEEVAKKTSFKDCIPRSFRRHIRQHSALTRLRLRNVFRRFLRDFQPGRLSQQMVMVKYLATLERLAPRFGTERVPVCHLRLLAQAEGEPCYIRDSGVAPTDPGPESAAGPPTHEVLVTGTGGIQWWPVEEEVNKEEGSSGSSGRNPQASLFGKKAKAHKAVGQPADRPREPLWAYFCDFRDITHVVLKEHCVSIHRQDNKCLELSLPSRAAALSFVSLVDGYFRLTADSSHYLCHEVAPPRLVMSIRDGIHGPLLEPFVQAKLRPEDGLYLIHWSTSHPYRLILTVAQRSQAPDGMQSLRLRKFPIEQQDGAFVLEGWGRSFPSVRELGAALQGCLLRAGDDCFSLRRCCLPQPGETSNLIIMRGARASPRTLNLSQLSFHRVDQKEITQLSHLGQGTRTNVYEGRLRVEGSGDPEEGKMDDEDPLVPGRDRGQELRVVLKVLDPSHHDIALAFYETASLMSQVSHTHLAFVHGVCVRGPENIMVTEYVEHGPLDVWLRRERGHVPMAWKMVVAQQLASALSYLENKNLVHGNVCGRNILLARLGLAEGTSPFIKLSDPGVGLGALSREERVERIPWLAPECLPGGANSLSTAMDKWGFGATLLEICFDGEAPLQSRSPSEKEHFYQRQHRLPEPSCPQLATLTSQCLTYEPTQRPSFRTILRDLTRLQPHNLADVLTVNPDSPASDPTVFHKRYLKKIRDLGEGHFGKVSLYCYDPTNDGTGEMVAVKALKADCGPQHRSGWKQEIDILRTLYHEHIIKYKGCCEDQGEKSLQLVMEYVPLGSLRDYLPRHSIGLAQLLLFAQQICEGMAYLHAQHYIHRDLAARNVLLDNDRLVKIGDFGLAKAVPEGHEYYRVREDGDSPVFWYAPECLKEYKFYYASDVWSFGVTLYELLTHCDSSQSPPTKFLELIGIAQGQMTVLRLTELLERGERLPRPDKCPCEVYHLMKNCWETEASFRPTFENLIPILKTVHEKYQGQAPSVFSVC
Sequence of Tyrosine-protein kinase JAK2 (O60674 whole entry): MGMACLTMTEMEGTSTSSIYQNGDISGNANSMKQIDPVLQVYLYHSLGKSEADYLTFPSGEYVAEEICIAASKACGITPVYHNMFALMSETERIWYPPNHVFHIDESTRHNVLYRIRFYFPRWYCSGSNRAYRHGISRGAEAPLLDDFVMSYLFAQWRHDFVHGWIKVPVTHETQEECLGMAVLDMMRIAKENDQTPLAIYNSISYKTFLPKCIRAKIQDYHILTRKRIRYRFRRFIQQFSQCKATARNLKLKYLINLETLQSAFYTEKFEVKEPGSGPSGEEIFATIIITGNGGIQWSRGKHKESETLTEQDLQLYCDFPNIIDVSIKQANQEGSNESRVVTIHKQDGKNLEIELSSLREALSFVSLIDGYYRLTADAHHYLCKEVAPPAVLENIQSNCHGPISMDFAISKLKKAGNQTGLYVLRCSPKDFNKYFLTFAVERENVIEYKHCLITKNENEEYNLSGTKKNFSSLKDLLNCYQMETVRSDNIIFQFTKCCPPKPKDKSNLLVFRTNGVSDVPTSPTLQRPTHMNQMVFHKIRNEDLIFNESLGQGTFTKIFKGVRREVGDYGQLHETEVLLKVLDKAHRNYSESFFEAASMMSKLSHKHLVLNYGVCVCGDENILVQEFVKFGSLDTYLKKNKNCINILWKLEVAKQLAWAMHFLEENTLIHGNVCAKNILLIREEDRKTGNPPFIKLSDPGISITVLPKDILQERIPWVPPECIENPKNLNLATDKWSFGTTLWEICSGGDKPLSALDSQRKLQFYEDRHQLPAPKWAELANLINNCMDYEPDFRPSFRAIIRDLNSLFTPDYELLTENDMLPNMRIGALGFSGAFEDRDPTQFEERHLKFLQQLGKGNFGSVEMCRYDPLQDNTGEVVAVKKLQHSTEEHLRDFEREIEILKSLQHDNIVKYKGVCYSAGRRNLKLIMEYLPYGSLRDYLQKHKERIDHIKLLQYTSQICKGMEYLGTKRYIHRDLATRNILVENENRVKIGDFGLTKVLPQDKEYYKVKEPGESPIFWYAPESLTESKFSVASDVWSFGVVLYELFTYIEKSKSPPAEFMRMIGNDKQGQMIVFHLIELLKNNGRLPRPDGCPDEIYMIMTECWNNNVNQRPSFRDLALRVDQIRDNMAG

Take `CN1CCN(c2ccc3cc2COCC=CCOCc2cccc(c2)-c2ccnc(n2)N3)CC1` (mixture of isomers): the IC50 in data set [1] is 190 nM; in data set [2], 3600 nM; in data set [3], 41 nM; in data set [4] it was > 10000 nM; in data set [6], 30 nM. In addition, in data set [5], the solubility was determined as 26.4 µg/mL.

On to `CCN(CC)CCC(=O)Nc1cc2cc(c1)Nc1nccc(n1)-c1cccc(c1)COCC=CCOC2` (mixture of isomers), for which the 50% inhibitory concentration (IC50) in data set [1] worked out at 18 nM; in data set [7] it was 390 nM; in data set [2], 1900 nM; in data set [3], 44 nM; in data set [4] it was 400 nM; in data set [6], 78 nM.

As for `Oc1ccc2cc1COCC=CCOCc1cccc(c1)-c1ccnc(n1)N2` (mixture of isomers), the concentration for half-maximal inhibition (IC50) in data set [1] amounted to 170 nM; in data set [7], 1100 nM; in data set [2], 400 nM; in data set [3] it was 53 nM; in data set [4], 210 nM; in data set [6] it was 170 nM.

`CC(=O)N1CCN(c2ccc3cc2COCC=CCOCc2cccc(c2)-c2ccnc(n2)N3)CC1` (mixture of isomers): the IC50 in data set [1] came to 110 nM; in data set [7], 6000 nM; in data set [2], 2800 nM; in data set [3] it was 120 nM; in data set [4], 6200 nM; in data set [6] it was 38 nM.

Consider `CCS(=O)(=O)N1CCN(c2ccc3cc2COCC=CCOCc2cccc(c2)-c2ccnc(n2)N3)CC1` (mixture of isomers), for which the concentration for half-maximal inhibition (IC50) in data set [1] is 140 nM; in data set [7], > 10000 nM; in data set [2] it was > 10000 nM; in data set [3], 150 nM; in data set [4] it was > 10000 nM; in data set [6], 150 nM.

`Fc1ccc2cc1COCC=CCOCc1cc(ccc1OCCN1CCCC1)Nc1nccc-2n1` (mixture of isomers): the 50% inhibitory concentration (IC50) in data set [7] is 720 nM; in data set [2], 4600 nM; in data set [3], 25 nM; in data set [4] it was 3250 nM; in data set [6], 40 nM.

`COc1ccc2cc1COCC=CCOCc1cccc(c1)-c1ccnc(n1)N2` (mixture of isomers): the IC50 in data set [1] was found to be 210 nM; in data set [7], 1200 nM; in data set [2] it was 1900 nM; in data set [3] it was 70 nM; in data set [4] it was 860 nM; in data set [6], 190 nM.

Regarding `COc1ccc2cc1COCC=CCCOc1cccc(c1)-c1ccnc(n1)N2` (mixture of isomers), the half-maximal inhibitory concentration (IC50) in data set [1] was 150 nM; in data set [2], 3000 nM; in data set [3], 130 nM; in data set [4], > 10000 nM; in data set [6], 310 nM.

Take `COc1cc2cc(c1OCCN1CCCC1)COCC=CCOCc1cccc(c1)-c1ccnc(n1)N2` (mixture of isomers): the IC50 in data set [1] amounted to 170 nM; in data set [2], 1700 nM; in data set [3] it was 36 nM; in data set [4] it was 3400 nM; in data set [6], 6 nM. This compound also had a solubility in data set [5] of 154 µg/mL.

Turning to `COc1ccc2cc1-c1ccnc(n1)Nc1ccc(OCCN3CCCC3)c(c1)COCC=CCOC2`, the IC50 is 620 nM in data set [1]; 7200 nM in data set [7]; 4900 nM in data set [2]; 330 nM in data set [3]; > 10000 nM in data set [4]; 12 nM in data set [6].

Turning to `O=C1CCN(CCOc2ccc3cc2COCC=CCOCc2cccc(c2)-c2ccnc(n2)N3)C1` (mixture of isomers), the concentration for half-maximal inhibition (IC50) in data set [1] is 140 nM; in data set [7], 380 nM; in data set [2], 940 nM; in data set [3] it was 22 nM; in data set [4] it was 5800 nM; in data set [6], 67 nM.

As to `Nc1cc2cc(c1)Nc1nccc(n1)-c1cccc(c1)COCC=CCOC2` (mixture of isomers), the 50% inhibitory concentration (IC50) in data set [3] is 35 nM; in data set [4], 240 nM; in data set [6] it was 52 nM. Moreover, the solubility in data set [5] came out at 25 µg/mL.

Turning to `Fc1cnc2nc1-c1cccc(c1)COCC=CCOCc1cc(ccc1OCCN1CCCC1)N2` (mixture of isomers), the IC50 in data set [1] was 140 nM; in data set [7], 1000 nM; in data set [2], 830 nM; in data set [3] it was 17 nM; in data set [4], 1550 nM; in data set [6] it was 15 nM.

In the case of `CN(C)CCN(C)c1ccc2cc1COCC=CCOCc1cccc(c1)-c1ccnc(n1)N2` (mixture of isomers), the IC50 in data set [1] was determined as 71 nM; in data set [2], 3600 nM; in data set [3] it was 77 nM; in data set [4], 88 nM; in data set [6], 31 nM. The compound further came in with a solubility in data set [5] of 171 µg/mL.

In the case of `ClCCOc1ccc2cc1COCC=CCOCc1cccc(c1)-c1ccnc(n1)N2` (mixture of isomers), the IC50 in data set [1] was 470 nM; in data set [7], > 10000 nM; in data set [2], > 10000 nM; in data set [3] it was 220 nM; in data set [4], > 10000 nM; in data set [6], 76 nM.

Turning to `Fc1cc2cc(c1)-c1ccnc(n1)Nc1ccc(OCCN3CCCC3)c(c1)COCC=CCOC2` (mixture of isomers), the IC50 in data set [1] came out at 36 nM; in data set [2], 380 nM; in data set [3], 24 nM; in data set [4], 2000 nM; in data set [6], 8 nM. In data set [5], the solubility was 2.61 µg/mL.

Regarding `C1=CCOCc2cc(ccc2N2CCOCC2)Nc2nccc(n2)-c2cccc(c2)COC1` (mixture of isomers), the concentration for half-maximal inhibition (IC50) in data set [1] is 160 nM; in data set [2], 8700 nM; in data set [3], 60 nM; in data set [4] it was > 10000 nM; in data set [6] it was 32 nM.

Take `C1=CCCOc2cccc(c2)-c2ccnc(n2)Nc2cccc(c2)OCC1`: the IC50 in data set [1] is 5200 nM; in data set [7] it was > 10000 nM; in data set [2] it was > 10000 nM; in data set [3] it was 1200 nM; in data set [4], > 10000 nM; in data set [6], 1100 nM.

Regarding `O=C1CCCN1CCOc1ccc2cc1COCC=CCOCc1cccc(c1)-c1ccnc(n1)N2` (mixture of isomers), the IC50 in data set [1] amounted to 180 nM; in data set [7], 500 nM; in data set [2], 1300 nM; in data set [3], 22 nM; in data set [4] it was 9400 nM; in data set [6] it was 140 nM.

(Values after ChEMBL document CHEMBL2176955, “Discovery of the macrocycle 11-(2-pyrrolidin-1-yl-ethoxy)-14,19-dioxa-5,7,26-triaza-tetracyclo[19.3.1.1(2,6).1(8,12)]heptacosa-1(25),2(26),3,5,8,10,12(27),16,21,23-decaene (SB1518), a potent Janus kinase 2/fms-like tyrosine kinase-3 (JAK2/FLT3) inhibitor for the treatment of myelofibrosis and …” (J Med Chem, 2011).)
